Experimental data as given in publication PMC3947748 (Journal of biomolecular screening, 2010).
Like-named read-outs stand apart in the source and are kept apart here.

Columns and labels:
Nek2 [1] = biological target: T1, Nek2 (Homo sapiens, UniProt P51955); assay: FlashPlate radiometric proximity assay of Nek2 kinase activity; format: biochemical
T1 sequence (P51955 1-445): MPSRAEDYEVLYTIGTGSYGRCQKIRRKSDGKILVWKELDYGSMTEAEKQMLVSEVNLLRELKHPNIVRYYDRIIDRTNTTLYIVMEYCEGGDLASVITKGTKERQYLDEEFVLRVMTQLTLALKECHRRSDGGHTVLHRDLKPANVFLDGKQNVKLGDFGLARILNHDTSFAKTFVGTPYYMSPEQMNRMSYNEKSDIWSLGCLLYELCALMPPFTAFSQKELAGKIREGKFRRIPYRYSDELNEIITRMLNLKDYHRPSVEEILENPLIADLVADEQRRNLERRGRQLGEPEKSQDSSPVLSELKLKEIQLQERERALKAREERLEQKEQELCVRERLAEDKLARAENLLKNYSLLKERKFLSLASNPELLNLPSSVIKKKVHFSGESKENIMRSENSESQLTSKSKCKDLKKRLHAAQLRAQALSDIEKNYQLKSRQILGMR

HeLa cells = assay: Growth inhibition assay; format: cell-based; details: Homo sapiens, 72 h, read-out: Growth inhibition GI50, HeLa
How it was run: (§1)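 Cells cultured as previously described, seeded at […], then given test compound in DMSO over a concentration range, or DMSO alone (1-2% final), after 24 h. Incubation 72 h.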

U2OS cells = assay: Growth inhibition assay; format: cell-based; details: Homo sapiens, 72 h, read-out: Growth inhibition GI50, U2OS
How it was run: as §1

Nek6 = Nek6 (Homo sapiens, UniProt Q9HC98); assay: Kinase specificity assay; format: biochemical
Cdk1/Cyclin B = Cdk1/Cyclin B (Homo sapiens, UniProt P06493); assay: Kinase specificity assay; format: biochemical
Aurora A = biological target: T2, Aurora A (Homo sapiens, UniProt O14965); assay: Kinase specificity assay; format: biochemical
T2 sequence (O14965 1-403): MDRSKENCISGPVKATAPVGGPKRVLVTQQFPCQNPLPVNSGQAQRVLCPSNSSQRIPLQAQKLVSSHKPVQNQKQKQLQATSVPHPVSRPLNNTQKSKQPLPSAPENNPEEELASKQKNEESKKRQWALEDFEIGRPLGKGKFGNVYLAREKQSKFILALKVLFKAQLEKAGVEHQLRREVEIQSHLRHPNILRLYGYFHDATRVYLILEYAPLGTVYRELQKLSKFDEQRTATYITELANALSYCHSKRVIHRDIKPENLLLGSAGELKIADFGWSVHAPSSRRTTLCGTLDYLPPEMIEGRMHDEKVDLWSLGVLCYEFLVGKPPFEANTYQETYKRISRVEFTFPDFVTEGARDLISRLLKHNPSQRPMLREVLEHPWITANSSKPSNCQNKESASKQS

Nek7 = Nek7 (Homo sapiens, UniProt Q8TDX7); assay: Kinase specificity assay; format: biochemical
U2OS:GFP-Nek2A cells = assay: Manual immunofluorescence assay of Nek2A-induced centrosome splitting; format: cell-based, human; details: doxycycline-induced cells; 0.5, 5 and 50 μM; 24 hours; γ-tubulin stain
How it was run: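 Tetracycline-inducible stable U2OS:GFP-Nek2A cells were induced with doxycycline together with test compound (0.5, 5, 50 μM) or DMSO (2%) for 24 h. Cells were fixed and stained for γ-tubulin and DNA for indirect immunofluorescence. The percentage of interphase cells with centrosomes more than 2 μm apart was scored. Three repeat experiments, standard deviations; Student's t-test versus DMSO.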

Nek2 [2] = biological target: T1, Nek2; assay: Filter assay of Nek2 kinase activity; format: biochemical

Cdk1/Cyclin B, sequence (P14635 whole entry): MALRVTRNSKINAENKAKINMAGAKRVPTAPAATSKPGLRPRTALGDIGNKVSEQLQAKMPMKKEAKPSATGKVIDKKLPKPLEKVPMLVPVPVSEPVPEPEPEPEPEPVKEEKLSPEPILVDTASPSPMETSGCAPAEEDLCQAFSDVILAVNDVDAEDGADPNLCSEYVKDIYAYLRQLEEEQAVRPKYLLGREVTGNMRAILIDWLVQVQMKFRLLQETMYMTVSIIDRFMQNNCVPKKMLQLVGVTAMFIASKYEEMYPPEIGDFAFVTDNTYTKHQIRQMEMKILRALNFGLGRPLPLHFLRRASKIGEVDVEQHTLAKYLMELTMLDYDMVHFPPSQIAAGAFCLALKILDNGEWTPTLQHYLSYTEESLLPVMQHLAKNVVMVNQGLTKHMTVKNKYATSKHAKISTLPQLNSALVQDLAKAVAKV
Cdk1/Cyclin B, sequence (P06493 whole entry): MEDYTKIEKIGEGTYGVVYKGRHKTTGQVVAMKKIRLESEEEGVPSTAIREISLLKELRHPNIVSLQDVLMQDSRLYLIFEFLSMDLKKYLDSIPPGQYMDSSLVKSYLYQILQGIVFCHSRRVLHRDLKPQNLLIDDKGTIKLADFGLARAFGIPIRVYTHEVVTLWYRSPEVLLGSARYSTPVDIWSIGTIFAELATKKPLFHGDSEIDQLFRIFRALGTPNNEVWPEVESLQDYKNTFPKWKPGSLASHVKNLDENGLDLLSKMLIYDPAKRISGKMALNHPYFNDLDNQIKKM
Nek6, sequence (Q9HC98 whole entry, species assumed): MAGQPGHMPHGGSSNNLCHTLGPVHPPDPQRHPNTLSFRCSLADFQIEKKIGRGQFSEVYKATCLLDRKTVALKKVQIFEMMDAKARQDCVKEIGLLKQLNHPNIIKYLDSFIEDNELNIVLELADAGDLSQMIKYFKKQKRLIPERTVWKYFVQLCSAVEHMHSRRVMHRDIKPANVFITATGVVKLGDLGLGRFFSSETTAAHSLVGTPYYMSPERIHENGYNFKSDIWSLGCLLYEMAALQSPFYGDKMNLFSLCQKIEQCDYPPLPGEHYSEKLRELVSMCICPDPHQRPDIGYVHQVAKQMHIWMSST
Nek7, sequence (Q8TDX7 whole entry, species assumed): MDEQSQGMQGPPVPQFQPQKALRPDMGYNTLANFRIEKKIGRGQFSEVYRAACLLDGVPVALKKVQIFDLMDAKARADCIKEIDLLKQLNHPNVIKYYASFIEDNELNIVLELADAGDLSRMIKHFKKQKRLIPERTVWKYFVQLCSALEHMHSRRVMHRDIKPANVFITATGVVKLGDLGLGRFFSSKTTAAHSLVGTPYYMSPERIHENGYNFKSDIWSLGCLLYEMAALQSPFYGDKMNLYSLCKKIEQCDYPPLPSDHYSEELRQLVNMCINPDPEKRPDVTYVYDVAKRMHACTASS

## CN[C@@H]1C[C@H]2O[C@@](C)([C@@H]1OC)n1c3ccccc3c3c4c(c5c6ccccc6n2c5c31)C(=O)NC4 [Staurosporine, staurosporine]
Nek2 [1]; data not shown
  Hill slope of Nek2 inhibition: ~1.0
Nek2 [1]; read-out: Inhibition of Nek2 activity at 25 μM, entire screen
  inhibition at 25 µM: 59 ± 18%
Nek2 [1]; read-out: Inhibition of Nek2 activity at 25 μM, typical batch
  inhibition at 25 µM: 61.2 ± 2.4%

## COC[C@H]1OC(=O)c2coc3c2[C@@]1(C)C1=C(C3=O)[C@@H]2CCC(=O)[C@@]2(C)C[C@H]1OC(C)=O [Wortmannin]
HeLa cells
  GI50: 15 µM
U2OS cells
  GI50: 23.7 µM
Nek6
  IC50: > 400 µM
Cdk1/Cyclin B
  IC50: > 400 µM
Aurora A
  IC50: > 400 µM
Nek7
  IC50: > 400 µM

## Oc1ccc(Nc2nc(OCC3CCCCC3)c3[nH]cnc3n2)cc1 [NU6120, 6-cyclohexylmethoxy-2-(4′-hydroxyanilino)purine]
U2OS:GFP-Nek2A cells
  Effect on Nek2A-induced centrosome splitting (manual scoring, split >2 μm): had no effect on splitting

## O=c1cc(N2CCOCC2)oc2c(-c3ccccc3)cccc12 [LY294002]
Nek2 [1]
  Nek2 inhibition, FlashPlate (result in words): inactive
Nek2 [2]
  Nek2 inhibition, filter assay (result in words): inactive
